# Bioassay records: PubChem, The Scripps Research Institute Molecular Screening Center
# Shown are actives, neighbours in structure and some others; about 1.9% of the full set was active somewhere.
# CHRM4 PAM – potentiates acetylcholine response at human M4 receptor; P08173; 360,000 tested, 0.4% active; CHO-K1 hM4/Gqi5, Fluo-8 calcium fluorescence, ACh EC20; 0% = ACh EC20, 100% = maximal ACh; AID 624126; activation, % at 3 µM;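 active means activation above its plate's cutoff, the mean activation of sample wells plus 3 SD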
# Target sequence (P08173 whole entry, looked up): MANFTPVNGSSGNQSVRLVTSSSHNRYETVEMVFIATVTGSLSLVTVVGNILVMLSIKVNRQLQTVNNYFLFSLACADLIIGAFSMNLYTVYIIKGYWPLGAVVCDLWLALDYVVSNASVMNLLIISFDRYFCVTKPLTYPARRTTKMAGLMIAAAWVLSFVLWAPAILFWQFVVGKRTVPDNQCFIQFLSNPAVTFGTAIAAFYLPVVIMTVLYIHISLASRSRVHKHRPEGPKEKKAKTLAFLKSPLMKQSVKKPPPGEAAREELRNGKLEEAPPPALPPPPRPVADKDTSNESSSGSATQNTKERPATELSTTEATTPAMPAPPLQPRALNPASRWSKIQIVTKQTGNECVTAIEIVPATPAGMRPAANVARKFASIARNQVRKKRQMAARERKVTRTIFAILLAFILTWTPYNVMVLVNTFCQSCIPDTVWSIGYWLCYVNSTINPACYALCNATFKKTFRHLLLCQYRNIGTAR
# M5 ag – CHRM5 agonism in calcium assay. P08912. CHO-K1 hM5 cells, Fluo-8 calcium fluorescence; 0% DMSO wells, 100% maximal acetylcholine response. activation, % at 3 µM. 360,000 tested, 0.19% active. AID 624037;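 active means activation above the run's mean over test compounds plus 3 SD, cut at about 23% in these data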;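 further: signal is peak over basal fluorescence ratio across the kinetic read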
# M5 PAM – positive allosteric modulators of human muscarinic M5 receptor; P08912; CHO-K1 hM5, Fluo-8 calcium, ACh EC20 PAM; 0% = ACh EC20, 100% = ACh EC100; activation, % at 3 µM; 360,000 tested, 0.3% active; AID 624038;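 active means activation above the run cutoff, the mean activation of all test compounds plus 3 SD, cut at about 18% in these data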
#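 Measured by: Fluo-8 calcium fluorescence; material: human M5 receptor in CHO-K1 cells; schedule: Post-acetylcholine fluorescence recording 140 s; benchmarks: low control EC20 acetylcholine (0%), high control EC100 acetylcholine (100%); read-out: Max/basal fluorescence ratio as % of EC20–EC100 ACh window; compound: single dose, 3 µM nominal final test concentration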
# M5 antag – antagonists of human muscarinic M5 receptor (CHRM5). CHO-hM5 cells, Fluo-8 calcium fluorescence, ACh EC80. 360,000 tested, 0.59% active. inhibition, % at 3 µM. P08912;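 active means inhibition above a per-plate cutoff, the mean of that plate's test compounds plus 3 SD, cut at about 27% in these data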;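 further: 0% = acetylcholine EC80 with DMSO and 100% = DMSO without agonist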
# CHRM4 antagonist – antagonists of human muscarinic M4 receptor (CHRM4). P08173. CHO-hM4 cells, ACh EC80, Fluo-8 calcium fluorescence. inhibition, % at 3 µM. 360,000 tested, 0.73% active;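 active means inhibition above its plate's cutoff, the mean inhibition of sample wells plus 3 SD, cut at about 27% in these data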;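 further: 0% = acetylcholine EC80 with DMSO and 100% = DMSO without agonist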
# CHRM4 agonist – agonists of human muscarinic M4 receptor (CHRM4); P08173; CHO-K1 hM4/Gqi5, Fluo-8 calcium fluorescence; vehicle 0%, full acetylcholine response 100%; activation, % at 3 µM; 360,000 tested, 0.14% active;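 active means activation above the run mean over all test wells plus 3 SD, cut at about 32% in these data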;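 further: peak over basal fluorescence ratio per well then scaled between controls; 0% = DMSO wells and 100% = acetylcholine at EC100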
# * = called active by the depositor.
SMILES,CHRM4 PAM,M5 ag,M5 PAM,M5 antag,CHRM4 antagonist,CHRM4 agonist
COc1ccc(C)cc1NC(=O)CN1CCCN(S(=O)(=O)c2ccc(Br)cc2)CC1,-9.9,-2.7,-8.4,11.2,0.6,3.3
CC(=O)Nc1nc(-c2ccc3c(c2)CC(C)N3C(=O)C2CC2)c(C)s1 (stereo not drawn),-7.8,-2.8,-3.4,3.0,-5.9,1.7
COc1ccc(-c2nnc(SCC(=O)NC(=O)Cc3ccccc3)n2C)cc1,2.6,2.0,0.1,0.7,-2.8,0.2
CCN1C(=O)[C@H]2[C@@H](c3ccc(-c4ccc(C(C)=O)cc4)cc3)N[C@@](Cc3ccccc3)(C(=O)OC)[C@H]2C1=O,23.8*,-1.3,-4.5,-2.4,-11.4,2.2
CCCCNc1c(-c2ccc(SC3CCCCC3)cc2)nc2ccccn12,-0.4,5.1,0.5,6.3,20.6,6.0
Cc1cccc(C)c1NC(=O)C(c1ccccc1)n1c(-c2ccccc2)nc2ccccc21 (stereo not drawn),-4.4,-4.2,1.4,-5.2,-2.9,-0.1
O=C(NCCO)C(=O)Nc1cc2c3c(c1)CC(=O)N3CCC2,14.3*,-4.1,8.4,1.5,1.3,-0.7
CCc1ccc2c(c1)Sc1ccccc1CC2N1CCN(C)CC1 (stereo not drawn),-71.7,-12.1,-28.5,8.8,32.6*,25.3
COc1ccccc1-c1sc2cc3c(cc2c1-c1ccc(OCCN2CCCCC2)cc1)OCO3,0.1,-5.5,-12.3,6.8,34.8*,6.8
N#C/C(=N\Nc1ccccc1F)c1nc(-c2ccccc2)cs1,-1.0,-2.0,0.4,11.7,1.5,0.5
CCCNC(=O)C1(C)CCCN(C(=O)Cc2ccc3ccccc3c2)C1 (stereo not drawn),3.9,0.8,-1.2,4.7,-6.7,2.5
Cc1nc(S(=O)(=O)N2CCN(C3c4ccccc4-c4ccccc43)CC2)cn1C,-3.8,-5.7,4.2,-10.5,-12.1,6.1
COc1cc2c(cc1OC)C(c1cccc(Br)c1)NC(=O)C2 (stereo not drawn),-9.2,11.3,24.0*,-12.0,5.1,0.7
CCOc1ccc(NS(=O)(=O)c2ccc(C(=O)NCC(c3cccs3)N3CCOCC3)cc2)cc1 (stereo not drawn),-7.5,49.9*,-5.5,5.2,7.6,38.6*
C=C1C(=O)c2sccc2C(c2ccc(OC)c(OC)c2)C1COC(C)=O (stereo not drawn),-1.4,8.2,8.5,9.4,30.2*,3.6
O=C(Cn1ncc2c([nH]c3ccccc32)c1=O)NCCc1ccccc1,19.3*,0.2,12.1,-4.6,-0.1,1.4
O=C(Nc1ccnn1C1CCN(C(=O)c2ccc(C(F)(F)F)cc2)CC1)C1CC1,4.5,-6.9,-5.5,5.4,-12.1,1.6
COc1cc(/C=C2/SC(=S)N(c3c(C)n(C)n(-c4ccccc4)c3=O)C2=O)ccc1O,-5.8,28.9*,-16.2,18.0,7.6,9.3
COCCNC(=O)c1cccc(OC2CCN(Cc3ccc(C(C)C)cc3)CC2)c1,-16.7,-20.1,-33.2,11.6,20.2,3.0
NC(=O)C1CCN(C(=O)CCC(=O)c2ccc(F)cc2)CC1,-5.0,-1.6,-4.4,17.0,-4.9,5.7
Nc1c(-c2ccccc2)cnn1-c1cccc([N+](=O)[O-])c1,-4.2,-8.1,-17.4,7.2,-4.5,2.2
Cc1noc(C)c1NC(=O)N(C)C[C@@H]1Oc2c(NC(=O)c3ccncc3)cccc2C(=O)N([C@H](C)CO)C[C@@H]1C,6.0,2.0,6.0,6.0,5.7,-1.6
C[C@@H](NC(=O)c1nc[nH]c1C(=O)NCC(=O)OCc1ccccc1)c1ccccc1,-11.1,-3.7,-34.7,27.8*,19.6,24.7
N#Cc1c(C(F)(F)F)cc(-c2ccco2)nc1SCc1ccccn1,-8.3,12.2,-10.6,26.8,21.4,55.7*
COc1cc(C#Cc2c(-c3cncn3C)n(C)c3ccc(-c4cnc(N5CCOCC5)nc4)cc23)cc(OC)c1,20.6,2.0,-3.2,6.0,-4.1,2.5
SMILES,CHRM4 PAM,M5 ag,M5 PAM,M5 antag,CHRM4 antagonist,CHRM4 agonist
CC(C)(C)c1ccc(/C=N/NC(=S)NCc2ccccc2)cc1,25.2*,1.4,-1.3,4.0,-9.2,2.1
CCC(=O)N1CCCc2cc(S(=O)(=O)N3CCN(c4ccccn4)CC3)ccc21,0.0,-5.7,32.6*,7.9,-5.2,5.7
Oc1ccc2sc(-c3ccccc3O)c(-c3ccc(OCCN4CCCCC4)cc3)c2c1,-13.1,6.7,-8.4,18.0,43.2*,61.4*
CCCNC(=O)c1nnsc1S(=O)(=O)c1ccc(Cl)cc1,-11.6,-1.6,-1.3,5.6,64.7*,2.3
CN1CCC(=C2c3ccccc3CCc3sccc32)CC1,-17.4,0.2,-18.2,98.8*,99.2*,5.0
Cc1cc(C)c(S(=O)(=O)c2ccc(Cl)cc2)c(Cl)n1,13.3,-1.9,0.6,6.3,-2.0,0.9
O=C(COC(=O)C1CCC(=O)N1)Nc1ccc(Oc2ccccc2)cc1 (stereo not drawn),-1.2,-1.3,-3.7,6.0,3.3,0.9
COc1cc2sc(-c3ccccc3OC)c(-c3ccc(OCCN4CCCCC4)cc3)c2cc1OC,-1.5,2.0,-7.6,13.7,24.7,11.7
O=c1[nH][nH]c2c1[C@H](c1ccc(Cl)cc1)O[C@H](C1CCCC1)C2,2.4,4.7,12.2,0.3,12.5,-0.9
Cc1cc(C)cc(NC(=O)CCn2c(=S)[nH]c3ccccc3c2=O)c1,-7.9,-2.0,-5.6,10.3,-7.5,0.5
O=C1/C(=C\c2cccc(O)c2O)SC(=S)N1Cc1ccccc1,1.1,2.5,1.4,1.0,7.8,0.5
CCCCCCCCCCCCCCCC[N+](C)(C)Cc1ccc(F)cc1,-10.3,-12.6,-35.2,21.4,36.3*,0.4
Cc1cc(-c2ccccc2)[nH]c(=O)c1S(=O)(=O)c1ccc(Cl)cc1,6.0,2.4,-2.5,4.0,5.3,0.3
CO/N=C/c1ccc(N2CCN(C(=O)c3ccc(F)cc3)CC2)c([N+](=O)[O-])c1,57.1*,10.0,-10.7,7.4,55.7*,24.5
C[C@H](NC(=O)c1nc[nH]c1C(=O)NCC(=O)OCc1ccccc1)c1ccccc1,-14.5,3.3,-32.4,13.1,28.2*,24.1
COc1ccc(NC(=O)N(C)C[C@H]2Oc3c(NC(=O)Nc4ccc(C(F)(F)F)cc4)cccc3C(=O)N([C@H](C)CO)C[C@@H]2C)cc1,-6.5,1.5,-27.0,15.7,28.9*,36.9*
COC(=O)C1CCN(C(=O)c2cc(-c3ccco3)nc3ccccc23)CC1,-0.9,6.9,-1.4,1.1,-2.9,3.2
Cc1ccnc2nc(C(=O)OCC(=O)NC3CCCC(C)C3C)nn12 (stereo not drawn),20.9*,1.1,-3.8,4.9,-9.1,1.6
